Test results published in ChEMBL document CHEMBL1126750, “Nonpeptide angiotensin II receptor antagonists. Synthesis and biological activity of benzimidazolecarboxylic acids” (J Med Chem, 1993).

Assays:
[1] = target: T1, Angiotensin II receptor (Rattus norvegicus) (UniProt P29089+P25095+P35351); test: Percent inhibition of the Angiotensin-II (0.1ug/kg, iv) induced pressor response after 3 hours of administration (3 mg/kg po) in rats; assay type: functional, organism-based
Method in brief: (§1)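 Conscious male Sprague-Dawley rats dosed orally with test compound; pressor response to AII challenge (0.1 µg/kg iv) measured at 3 and 7 h after dosing and expressed as percent inhibition. Duplicate experiments, with n = 3 for some compounds; variation in % inhibition under 30%.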

[2] = target: T1, Angiotensin II receptor (Rattus norvegicus); test: Percent inhibition of the Angiotensin-II (0.1ug/kg, iv) induced pressor response after 3 hours of administration (1 mg/kg po) in rats; assay type: functional, organism-based; method in brief: as §1
Rattus norvegicus [3] = test: Percent inhibition of the Angiotensin-II (0.1micro g/kg, iv) induced pressor response after 7 hours of administration (10 mg/kg po) in rats; assay type: functional; method in brief: as §1
[4] = target: T2, Type-1 angiotensin II receptor (Bos taurus, UniProt P25104); test: Inhibition of specific binding of [125 I ] Angiotensin-II (0.2 nM) to bovine adrenal cortex; assay type: tissue-based
T2 sequence (P25104 whole entry): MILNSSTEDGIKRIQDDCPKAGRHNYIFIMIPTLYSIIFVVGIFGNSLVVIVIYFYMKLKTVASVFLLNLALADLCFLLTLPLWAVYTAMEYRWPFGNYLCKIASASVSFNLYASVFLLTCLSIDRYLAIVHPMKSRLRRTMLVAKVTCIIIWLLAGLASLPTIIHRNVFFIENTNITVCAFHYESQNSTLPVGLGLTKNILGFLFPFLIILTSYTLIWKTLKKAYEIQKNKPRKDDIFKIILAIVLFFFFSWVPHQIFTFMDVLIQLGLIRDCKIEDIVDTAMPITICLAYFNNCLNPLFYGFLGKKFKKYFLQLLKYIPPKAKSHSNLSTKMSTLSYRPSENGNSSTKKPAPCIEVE

Oryctolagus cuniculus = organism: Oryctolagus cuniculus; test: Concentration required for inhibition of Angiotensin-II induced rabbit aorta strips contraction; assay type: functional
Method in brief: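 Isolated rabbit aortic strips contracted with AII (10 nM); test compound inhibition measured from concentration-inhibition curves, n = 6-8; IC50 is the concentration halving the AII-induced contraction.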

[5] = target: T1, Angiotensin II receptor (Rattus norvegicus); test: Percent inhibition of the Angiotensin-II (0.1micro g/kg, iv) induced pressor response after 7 hours of administration (3 mg/kg po) in rats; assay type: functional, organism-based; method in brief: as §1
[6] = target: T1, Angiotensin II receptor (Rattus norvegicus); test: Percent inhibition of the Angiotensin-II (0.1ug/kg, iv) induced pressor response after 7 hours of administration (1 mg/kg po) in rats; assay type: functional, organism-based; method in brief: as §1
Rattus norvegicus [7] = test: Percent inhibition of the Angiotensin-II (0.1micro g/kg, iv) induced pressor response after 3 hours of administration (10 mg/kg po) in rats; assay type: functional; method in brief: as §1
Rattus norvegicus [8] = test: Percent inhibition of the Angiotensin-II (0.1 micro g/kg, iv) induced pressor response after 3 hours of administration (3 mg/kg po) in rats; assay type: functional; method in brief: as §1
Rattus norvegicus [9] = test: Percent inhibition of the Angiotensin-II (0.1micro g/kg, iv) induced pressor response after 7 hours of administration (1 mg/kg po) in rats.; assay type: functional; method in brief: as §1
Rattus norvegicus [10] = test: Percent inhibition of the Angiotensin-II (0.1 micro g/kg, iv) induced pressor response after 7 hours of administration (1 mg/kg po) in rats; assay type: functional; method in brief: as §1
Rattus norvegicus [11] = test: Percent inhibition of the Angiotensin-II (0.1micro g/kg, iv) induced pressor response after 7 hours of administration (1 mg/kg po) in rat; assay type: functional; method in brief: as §1
Rattus norvegicus [12] = test: Percent inhibition of the Angiotensin-II (0.1micro g/kg, iv) induced pressor response after 7 hours of administration (1 mg/kg po) in rats; assay type: functional; method in brief: as §1

Row | Structure (SMILES) | inhibition [1] [%] | inhibition [2] [%] | IC50 [4] [nM] | inhibition [5] [%] | inhibition [6] [%] | also measured
1 | CCc1nc2cccc(C(=O)O)c2n1Cc1ccc(-c2ccccc2-c2nn[nH]n2)cc1 | – | 79 | – | 95 | 62 | Inhibition (Rattus norvegicus [8]): 96%
2 | CCNc1nc2cccc(C(=O)O)c2n1Cc1ccc(-c2ccccc2-c2nn[nH]n2)cc1 | 100 | 81 | – | 100 | – | Inhibition (Rattus norvegicus [9]): 85%
3 | CCCCNc1nc2cccc(C(=O)O)c2n1Cc1ccc(-c2ccccc2-c2nn[nH]n2)cc1 | 52 | 38 | – | 61 | – | Inhibition (Rattus norvegicus [10]): 19%
4 | CNc1nc2cccc(C(=O)O)c2n1Cc1ccc(-c2ccccc2-c2nn[nH]n2)cc1 | – | 28 | – | – | – | Inhibition (Rattus norvegicus [12]): 49%

Continued, in another order:

Row | inhibition [1] [%] | inhibition [2] [%] | IC50 [4] [nM] | inhibition [5] [%] | inhibition [6] [%] | Structure (SMILES) | also measured
5 | 100 | 100 | 110 | 100 | 92 | CCOc1nc2cccc(C(=O)O)c2n1Cc1ccc(-c2ccccc2-c2nnn[nH]2)cc1 | Inhibition (Rattus norvegicus [3]): 100%; IC50 (Oryctolagus cuniculus): 0.2 nM; Inhibition (Rattus norvegicus [7]): 100%
6 | – | 42 | 800 | – | – | CNCc1nc2cccc(C(=O)O)c2n1Cc1ccc(-c2ccccc2-c2nn[nH]n2)cc1 | Inhibition (Rattus norvegicus [11]): 50%
